Columns and labels:
[1] = test system: mitochondrial membrane potential (Δψm) in SH-SY5Y cells; assay: JC-10 mitochondrial membrane potential assay; assay type: cell-based, human
[2] = test system: NF-κB (p50, p52, p65, RelB, c-Rel) in SH-SY5Y cells; assay: Nuclear NF-κB DNA-binding ELISA; assay type: cell-based, human
GSK-3β = GSK-3β (Homo sapiens, UniProt P49841); assay: ADP-Glo kinase luminescent assay; assay type: biochemical; conditions: 1 μM TPPU, in comparison with p38β
p38δ = assay: ADP-Glo kinase luminescent assay; assay type: biochemical, human; conditions: 1 μM TPPU
How it was run: (§1)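 Test compound at 1 μM, or 0.2% PEG 400 vehicle. Incubated 1 h at room temperature, then ADP-Glo luminescence read. Staurosporine 1 μM served as reference. Activity expressed relative to vehicle. Duplicates, six independent experiments.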

sEH in SH-SY5Y cells = assay: Cellular sEH activity in SH-SY5Y cells, [3H]-t-DPPO substrate; assay type: cell-based, human; conditions: 10, 100 and 1000 nM for 24 h
SH-SY5Y cells [3] = assay: Neuronal morphology analysis under Aβ42; assay type: cell-based, human; conditions: 100 nM pretreatment then 10 μM Aβ42, 72 h
p38α = assay: ADP-Glo kinase luminescent assay; assay type: biochemical, human; conditions: 1 μM TPPU
How it was run: as §1

AMPKA2 = assay: ADP-Glo kinase luminescent assay; assay type: biochemical, human; conditions: 1 μM TPPU, in comparison with p38β
How it was run: as §1

[4] = test system: Tau pS396 in SH-SY5Y cells; assay: Anti-tau hyperphosphorylation ELISA; assay type: cell-based, human
p38γ kinase = biological target: T1, p38γ kinase (Homo sapiens, UniProt P53778); assay: ADP-Glo kinase luminescent assay; assay type: biochemical; conditions: 1 μM TPPU, relative to vehicle control
T1 sequence (P53778 1-367): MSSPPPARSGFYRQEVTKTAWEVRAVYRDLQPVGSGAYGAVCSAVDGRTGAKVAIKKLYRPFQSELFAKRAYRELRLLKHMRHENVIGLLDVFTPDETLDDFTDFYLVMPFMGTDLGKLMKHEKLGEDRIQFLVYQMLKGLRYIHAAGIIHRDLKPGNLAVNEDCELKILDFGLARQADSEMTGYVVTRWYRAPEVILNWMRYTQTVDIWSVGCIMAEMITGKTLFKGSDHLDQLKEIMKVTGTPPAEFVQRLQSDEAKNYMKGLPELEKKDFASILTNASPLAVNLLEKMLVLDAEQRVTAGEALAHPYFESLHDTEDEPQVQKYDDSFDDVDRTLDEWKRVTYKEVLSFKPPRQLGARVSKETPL

[5] = test system: Aβ42 neurotoxicity in SH-SY5Y cells; assay: Anti-Aβ42 neurotoxicity assay; assay type: cell-based, human; conditions: 0.1 μM pretreatment 1 h then 10 μM Aβ42 72 h
p38β kinase = p38β kinase (Homo sapiens, UniProt Q15759); assay: ADP-Glo kinase luminescent assay; assay type: biochemical; conditions: 1 μM TPPU, relative to vehicle control
CK1α1 = assay: ADP-Glo kinase luminescent assay; assay type: biochemical, human; conditions: 1 μM TPPU, in comparison with p38β
How it was run: as §1

SH-SY5Y cells [6] = assay: Cell viability / cytotoxicity MTS assay; assay type: cell-based, human; conditions: TPPU alone, 72 h
sEH = conditions: read-out: IC50 sEH; cited from earlier work
p38α/β = conditions: read-out: IC50 p38α/β; cited from earlier work

Sequence of GSK-3β (P49841 whole entry): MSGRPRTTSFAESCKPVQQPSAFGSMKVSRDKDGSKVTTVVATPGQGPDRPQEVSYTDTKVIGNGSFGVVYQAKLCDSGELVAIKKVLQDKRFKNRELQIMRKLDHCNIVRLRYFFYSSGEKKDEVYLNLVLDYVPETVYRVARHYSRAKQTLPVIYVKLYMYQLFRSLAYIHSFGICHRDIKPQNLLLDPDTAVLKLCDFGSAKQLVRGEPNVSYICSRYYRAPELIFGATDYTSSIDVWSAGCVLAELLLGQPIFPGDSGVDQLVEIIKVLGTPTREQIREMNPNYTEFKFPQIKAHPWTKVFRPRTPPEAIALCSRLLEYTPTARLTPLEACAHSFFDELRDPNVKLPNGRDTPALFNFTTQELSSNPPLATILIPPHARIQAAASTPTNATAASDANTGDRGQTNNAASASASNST
Sequence of p38β kinase (Q15759 whole entry): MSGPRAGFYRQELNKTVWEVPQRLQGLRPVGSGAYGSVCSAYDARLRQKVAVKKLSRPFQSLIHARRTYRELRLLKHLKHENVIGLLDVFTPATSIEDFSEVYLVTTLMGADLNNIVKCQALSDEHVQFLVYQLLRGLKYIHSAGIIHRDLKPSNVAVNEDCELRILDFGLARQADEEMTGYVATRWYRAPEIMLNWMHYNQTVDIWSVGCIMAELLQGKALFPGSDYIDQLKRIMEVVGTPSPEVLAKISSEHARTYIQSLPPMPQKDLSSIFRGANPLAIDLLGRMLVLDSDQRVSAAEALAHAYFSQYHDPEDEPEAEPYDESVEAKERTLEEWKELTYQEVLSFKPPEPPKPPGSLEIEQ

Compound: N#CC(C#N)=NNc1ccc(OC(F)(F)F)cc1 [FCCP, carbonyl cyanide-4-(trifluoromethoxy)phenylhydrazone]
- Δψm depolarization (reference ionophore) ([1]; FCCP 50 μM): depolarized Δψm

Compound: C[C@@H]1C[C@H]2[C@@H]3CCC4=CC(=O)C=C[C@]4(C)[C@@]3(F)[C@@H](O)C[C@]2(C)[C@@]1(O)C(=O)CO [DEX, dexamethasone, reference compound]
- levels of NF-κB subunits in neuronal nuclei ([2]; 0.1 μM DEX pretreatment 1 h then 5 μM Aβ42 8 h): significantly reduced levels of all five NF-κB subunits

Compound: CCC(=O)N1CCC(NC(=O)Nc2ccc(OC(F)(F)F)cc2)CC1 [TPPU]
- inhibition of kinase activity (GSK-3β): weakly inhibited
- inhibitory effect on kinase activity (p38δ): not significant
- cellular sEH activities (sEH in SH-SY5Y cells): significantly decreased cellular sEH activities in a dose-dependent manner
- neuronal morphology / Aβ42 toxicity (SH-SY5Y cells [3]): effectively relieved Aβ42 toxicity
- inhibitory effect on kinase activity (p38α): not significant
- inhibition of kinase activity (AMPKA2): weakly inhibited
- Aβ42-induced tau phosphorylation level at pS396 ([4]; 0.01, 0.1 and 1 μM pretreatment 1 h then 10 μM Aβ42 72 h, p < 0.0001): significantly mitigated
- alleviation of tau hyperphosphorylation compared with SB202190 ([4]; TPPU 0.01 μM versus SB202190 0.05 μM): stronger alleviative effect
- remaining kinase activity (p38γ kinase): 49%
- nuclear translocation of NF-κB subunits ([2]; 0.05 and 0.1 μM pretreatment 1 h then 5 μM Aβ42 8 h, p < 0.0001): inhibited nuclear translocation of all five subunits
- neuroprotection (cell viability) [5]: effective neuroprotection
- remaining kinase activity (p38β kinase): 36%
- inhibition of kinase activity (CK1α1): weakly inhibited
- tolerable and nontoxic dose (SH-SY5Y cells [6]): ≤ 1000 nM

Compound: epoxyeicosatrienoic acids [EETs, reference compound]
- loss of Δψm induced by Aβ42 ([1]; 0.1 μM pretreatment, 10 μM Aβ42 72 h): attenuated the loss of Δψm
- neuroprotection (cell viability) [5]: effective neuroprotection
